Source: PubChem (Sanford-Burnham Center for Chemical Genomics)
An excerpt weighted towards active compounds, which were near 0.77% of everything screened.
mIAP block – blocks mouse intestinal alkaline phosphatase; inhibition, % at 10 µM; purified mouse IAP, CDP-Star luminescence, 30 min; actives 0.2% (n = 330,000);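 active = inhibition of at least 40% at 10 µM in the primary screen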;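 note: plate controls were DMSO with enzyme for no effect and no enzyme wells for full effect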
bIAP activator – intestinal alkaline phosphatase (bovine) activation; purified bovine IAP, CDP-star luminescence, 30 min; stronger effect = higher value; fold of DMSO-control signal, blank-subtracted; activation factor at 20 µM; actives 0.17% (n = 200,000);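 active = activation factor of 2 or more at 20 µM, a signal rise over negative controls twice the positive control's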
mIAP act – increases mouse intestinal alkaline phosphatase activity; muIAP, CDP-Star luminescence, 30 min; stronger effect = higher value; 1 = vehicle-only enzyme signal, 0 = enzyme-free wells; activation factor at 10 µM; actives 0.24% (n = 330,000); AID 2805;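 active = activation factor of at least 2 at 20 µM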
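Assay system: mouse IAP enzyme; Reagent: CDP-Star chemiluminescent phosphatase substrate; Compound: DMSO-dissolved test compounds; Incubation: 30 min, room temperature; Technique: luminescence from enzymatic CDP-Star hydrolysis; Controls: DMSO-only wells and no-enzyme negative control.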
hIAP act – human IAP activation; purified human IAP, CDP-Star luminescence, 30 min; stronger effect = higher value; 1 = vehicle-only enzyme, 0 = enzyme-free background; activation factor at 10 µM; actives 0.16% (n = 330,000);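 active = activation factor of the enzyme at least 2-fold when tested at 20 µM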
Target sequence (P09923 whole entry, looked up): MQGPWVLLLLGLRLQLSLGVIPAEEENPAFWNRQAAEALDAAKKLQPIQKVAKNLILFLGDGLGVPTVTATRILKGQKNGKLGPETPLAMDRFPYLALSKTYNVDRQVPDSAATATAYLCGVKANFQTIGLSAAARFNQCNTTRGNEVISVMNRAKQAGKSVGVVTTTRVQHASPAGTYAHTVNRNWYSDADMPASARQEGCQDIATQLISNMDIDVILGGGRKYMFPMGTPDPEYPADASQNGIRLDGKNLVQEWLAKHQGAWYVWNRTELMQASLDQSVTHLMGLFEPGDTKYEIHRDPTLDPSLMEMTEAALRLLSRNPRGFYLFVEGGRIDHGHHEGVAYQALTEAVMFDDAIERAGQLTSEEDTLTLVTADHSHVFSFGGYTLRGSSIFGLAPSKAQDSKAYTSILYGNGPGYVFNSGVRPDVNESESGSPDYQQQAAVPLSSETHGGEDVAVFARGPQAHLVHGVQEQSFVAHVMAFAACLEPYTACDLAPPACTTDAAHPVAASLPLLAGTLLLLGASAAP
bIAP inhibitor – intestinal alkaline phosphatase (bovine) inhibition | 190,000 tested, under 10 active | purified bovine IAP, CDP-star luminescence, 30 min | inhibition, % at 20 µM;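 active = over 50% inhibition of intestinal alkaline phosphatase at 20 µM in the single-dose screen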
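Assay system: bovine IAP enzyme; medium: DEA buffer 100 mM, pH 9.8, with MgCl2 1.0 mM, ZnCl2 0.02 mM; doses: 20 µM single dose; incubation: enzyme reaction for 30 min at room temperature; detection: CDP-star luminescence signal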
hIAP block – human IAP inhibition. inhibition, % at 10 µM. purified IAP, CDP-Star luminescence, 30 min. actives 0.12% (n = 330,000). P09923;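 active = inhibition reaching a set limit with compound at 10 µM in the primary screen, cut at about 35% in these data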;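 note: plate controls were DMSO wells with enzyme for no effect and no-enzyme buffer wells for full effect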
Starred values were filed as active, the others as inactive.

How did C[C@H](CO)N1C[C@H](C)[C@@H](CN(C)C(=O)Nc2ccc3c(c2)OCO3)Oc2ccc(NC(=O)NC3CCCCC3)cc2C1=O do in these assays?
mIAP block: -129.0; mIAP act: 2.29*; hIAP act: 0.956; hIAP block: 4.4

Results for CCN(CC)c1ccc(NC(=O)c2cccc(F)c2)c(C)c1 ?
mIAP block: -1.9; bIAP activator: 0.9; mIAP act: 1.02; hIAP act: 0.895; bIAP inhibitor: 5.8; hIAP block: 10.5

How did N#Cc1cc2c(nc1SCc1cccc(Cl)c1)CCCCC2 do in these assays?
mIAP block: 40.6*; bIAP activator: 0.7; mIAP act: 0.594; hIAP act: 1.02; bIAP inhibitor: 26.2; hIAP block: -2.0

How did O=C1/C(=C\c2ccco2)SC(=S)N1Cc1ccccc1 do in these assays?
mIAP block: 57.1*; bIAP activator: 0.9; mIAP act: 0.429; hIAP act: 1.07; bIAP inhibitor: 10.2; hIAP block: -6.8

Results for Cc1ccc(-n2ncc3c(NNC(=O)c4ccco4)ncnc32)c(C)c1 ?
mIAP block: -1.9; bIAP activator: 1.5; mIAP act: 1.02; hIAP act: 2.98*; bIAP inhibitor: -45.6; hIAP block: -197.5

How did NS(=O)(=O)c1ccc2nc(-c3ccccc3)c(-c3ccccc3)nc2c1 do in these assays?
mIAP block: 1.4; mIAP act: 0.986; hIAP act: 0.928; hIAP block: 7.2

How did CCCN(CCC)C(=O)CSc1nc2n[nH]c(C)c2c(=N)n1-c1ccc(OCC)cc1 do in these assays?
mIAP block: -7.7; bIAP activator: 2.1*; mIAP act: 1.08; hIAP act: 0.903; bIAP inhibitor: -111.1; hIAP block: 9.7

How did N#CC1=C2SCN(c3ccccc3)CN2C(=O)CC1c1cccs1 (configuration not stated) do in these assays?
mIAP block: 34.7; bIAP activator: 0.9; mIAP act: 0.653; hIAP act: 1.02; bIAP inhibitor: 6.4; hIAP block: -2.5

Results for COCc1ccc(CN2CCC(n3nccc3NC(=O)CCCc3ccccc3)CC2)o1 ?
mIAP block: -3.7; mIAP act: 1.04; hIAP act: 1.33; hIAP block: -32.8

How did COc1ccc(NC(=O)Nc2cccc3c2O[C@H](CN(C)Cc2ccc(-c4ccccc4)cc2)[C@@H](C)CN([C@H](C)CO)C3=O)cc1 do in these assays?
mIAP block: -14.8; mIAP act: 1.15; hIAP act: 0.957; hIAP block: 4.3

Results for COC(=O)CSc1nnc(Cc2ccccc2)n1-c1ccc(C)cc1 ?
mIAP block: -6.2; bIAP activator: 1; mIAP act: 1.06; hIAP act: 0.94; bIAP inhibitor: -4.4; hIAP block: 6.0

What do the screens show for `OCCN1CCN(CC(O)COc2ccc3ccccc3c2)CC1` (configuration not stated)?
mIAP block: 3.0; bIAP activator: 2.9*; mIAP act: 0.97; hIAP act: 0.897; bIAP inhibitor: -187.6; hIAP block: 10.3

How did CCN(CC)S(=O)(=O)c1ccc(NC(=O)CCC2CCCCC2)cc1 do in these assays?
bIAP activator: 2.3*; bIAP inhibitor: -127.5

What do the screens show for `CCc1ccccc1NC(=O)NC1CC2CCC(C1)N2Cc1cccs1` (configuration not stated)?
mIAP block: -22.5; bIAP activator: 1.2; mIAP act: 1.23; hIAP act: 1.04; bIAP inhibitor: -16.7; hIAP block: -3.7

How did O=C(Nc1ccc2c(c1)OCCO2)C1CCCN1C(=O)Nc1ccc(F)cc1 (configuration not stated) do in these assays?
mIAP block: -9.1; mIAP act: 1.09; hIAP act: 1.11; hIAP block: -10.6

What do the screens show for `C#CCOCCOCCOCCNc1nc(N2CCN(C(=O)[C@H](Cc3cc4ccccc4[nH]3)n3cc([C@@H](N)CC(C)C)nn3)CC2)nc(N2CCN(C(=O)[C@H](Cc3cc4ccccc4[nH]3)n3cc([C@@H](N)CC(C)C)nn3)CC2)n1`?
mIAP block: -109.2; bIAP activator: 3.2*; mIAP act: 2.09*; hIAP act: 1.12; bIAP inhibitor: -220.4; hIAP block: -12.1

How did CCOC(=O)C1CCN(C(=O)C2(NC(=O)Nc3ccccc3Cl)CCCCC2)CC1 do in these assays?
mIAP block: -22.9; bIAP activator: 3.5*; mIAP act: 1.23; hIAP act: 1.11; bIAP inhibitor: -249.4; hIAP block: -11.5

How did COc1cccc(-c2cccc(NC(=O)C3CCN(Cc4cnn(C)c4)CC3)c2)c1 do in these assays?
mIAP block: -20.7; mIAP act: 1.21; hIAP act: 1.04; hIAP block: -4.4
